Assay outcomes (PubChem BioAssay)
H69AR growth 86K: proliferation blockers of H69AR lung cancer cells, primary screen, cell-based, human, 86K library; H69AR lung tumor viability, ATP luminescence, 72 h; active compounds read low; viability, % at 10 µM; actives 6% (n = 85,000);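 active means viability at or below 40%; inactive means viability above 40%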;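 further: multidrug resistant small cell line overexpressing MRP-1 efflux transporter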
ERa coact inh: ERα–SRC-1 coactivator interaction inhibitors, primary screen, biochemical, TR-FRET, ERα LBD, estradiol-bound; AID 629, 2007; actives 1.7% (n = 86,000); Estrogen receptor (Homo sapiens), P03372; TR-FRET ER-alpha LBD / SRC-1 peptide; inhibition, % at 25.6 µM; in the data active means inhibition above about 50%
Target sequence (P03372 whole entry, looked up, the tested form may be a part): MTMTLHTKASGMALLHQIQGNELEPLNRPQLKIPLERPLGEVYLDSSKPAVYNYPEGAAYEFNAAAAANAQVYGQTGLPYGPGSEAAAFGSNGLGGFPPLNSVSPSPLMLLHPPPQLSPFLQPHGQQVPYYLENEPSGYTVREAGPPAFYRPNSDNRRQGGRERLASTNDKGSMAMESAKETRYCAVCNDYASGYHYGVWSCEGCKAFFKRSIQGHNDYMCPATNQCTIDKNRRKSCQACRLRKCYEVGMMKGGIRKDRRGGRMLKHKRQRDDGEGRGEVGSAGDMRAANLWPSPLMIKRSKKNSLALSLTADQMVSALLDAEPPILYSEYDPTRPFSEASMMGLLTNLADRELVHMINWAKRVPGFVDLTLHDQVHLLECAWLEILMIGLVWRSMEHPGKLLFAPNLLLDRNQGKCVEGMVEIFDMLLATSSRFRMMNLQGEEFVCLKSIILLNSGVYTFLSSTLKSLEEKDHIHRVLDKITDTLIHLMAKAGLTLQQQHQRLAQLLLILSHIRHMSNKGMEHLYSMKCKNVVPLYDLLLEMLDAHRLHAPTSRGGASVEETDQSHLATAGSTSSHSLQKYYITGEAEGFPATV
Fibroblast inh: antiproliferative effect on LL 47 fibroblasts – human, LL 47 cells, CellTiter-Glo luminescence, primary screen; LL 47 human lung fibroblast viability, ATP luminescence; active compounds read low; actives 1.1% (n = 85,000); viability, % at 10 µM; AID 719, 2007;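 active means viability at or below 50% in the single dose screen; inactive means viability above 50%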;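 further: compound exposure lasted 72 h before the ATP readout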
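Benchmarks: Cell-only wells, no compound | Test system: LL 47 human lung fibroblasts, passage 12 or lower | Input: 1,150 cells/well | Measured by: CellTiter-Glo luminescence measuring cellular ATP | Medium: IMEM, 15% FBS supplement | Schedule: Overnight attachment after seeding, then 72 h compound exposure at 37 °C | Doses: Compound addition at 0.1% DMSO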
ERb coact inh: inhibitors of ERβ-SRC1 coactivator interaction, primary screen, biochemical, TR-FRET, ERβ LBD, SRC-1 peptide. Estrogen receptor beta (Homo sapiens), Q92731. TR-FRET ER-beta LBD / SRC1-Cy5 peptide binding; receptor agonist-loaded with 1 µM estradiol. AID 633, 2007. actives 1.3% (n = 86,000). inhibition, % at 25.6 µM;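 active means compounds whose percent inhibition of the receptor-coactivator binding signal exceeds about 50% in the single-dose screen, limit read from the data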
HUVEC inhibit: inhibitors of HUVEC proliferation, primary screen, cell-based, 384-well; CellTiter-Glo luminescence, 72 h; active compounds read low; viability, % at 10 µM (by protocol); actives 1.1% (n = 86,000);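 active means viability at or below 30%; inactive means viability above 30%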
ERa coact pot: enhancers of ERα–SRC-1 coactivator binding, primary screen, biochemical, TR-FRET, ERα LBD, low estradiol. Estrogen receptor (Homo sapiens), P03372. TR-FRET ERalpha-LBD/SRC-Cy5 coactivator binding, 2 h; 100 = basal binding, no effect. coactivator binding (% of control), % at 25.6 µM. actives 1.3% (n = 86,000). AID 639, 2007; in the data active means activity above about 200%;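 further: binding measured in presence of low estradiol as agonist stimulus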
Of the large screens only hits and unclear results are named; the others gave an inactive call; [ ] = another dose, or the depositor's remark. This is a sample that favours compounds with a hit; in the whole collection about 9.2% have one here.

COC(=O)c1ccc(COC(=O)c2ccc(-n3cnnn3)cc2)o1	none
O=C(Oc1ccc(N(Cc2cccs2)C2=NS(=O)(=O)c3ccccc32)cc1)c1ccccc1F	none
O=C(NCc1ccco1)c1cccc2ccccc12	none
CCOc1ccc(-c2nnc(NC(=O)c3ccc(OCC(C)C)c(OC)c3)o2)cc1	H69AR growth 86K 29, HUVEC inhibit 19
Nc1ccc2nc(-c3cc(Cl)c(N)c(Cl)c3)[nH]c2c1	H69AR growth 86K 35, ERa coact inh 95[fluorescence artefact?]
Cc1sc(-c2ccncc2)nc1OC(=O)c1ccccc1	none
O=C(Nc1nc2ccc(S(=O)(=O)N3CCCCC3)cc2s1)c1ccncc1	none
Cc1ccc(-n2ncc3c(NCCCOC(C)C)ncnc32)c(C)c1	H69AR growth 86K 36.9
Oc1ccc(Cl)cc1-c1cc(-c2cccc(Br)c2)n[nH]1	H69AR growth 86K 4.2
Cc1cc(-c2nc3cccnc3s2)ccc1NS(=O)(=O)c1ccc2c(c1)OCCO2	ERa coact pot 204[fluorescence artefact?]
COc1ccc(Cl)cc1NC(=O)c1ocnc1C	ERa coact inh 52, ERb coact inh 62
CCc1c(C)sc(NC(=O)c2cc(C)no2)c1C#N	none
Cc1oc(-c2ccccc2)cc1C(=O)Nc1cccc2ccccc12	H69AR growth 86K 33.9
CCC(c1nnnn1Cc1ccco1)N(CCc1ccccc1)Cc1cc2cc(C)ccc2[nH]c1=O (configuration not stated)	H69AR growth 86K 22.2
CCC(=O)OC1=C2C(=Nc3c(c(=O)n(C)c(=O)n3C)C2c2ccccc2)c2ccccc21 (configuration not stated)	none
Cc1nnc(SCC(=O)Nc2ncc(Cc3ccc(F)cc3)s2)n1N	none
CCOC(=O)C1=C(C)n2c(s/c(=C/c3cccc([N+](=O)[O-])c3)c2=O)=NC1c1ccc(O)c(OC)c1 (configuration not stated)	H69AR growth 86K 3.2, Fibroblast inh 17, HUVEC inhibit 7.4
Cc1ccnc(NC2OC(=O)c3ccccc32)c1 (configuration not stated)	none
O=C(O)c1ccc2c3c(ncnc13)-c1ccccc1C2=O	Fibroblast inh 23
N#CC1(c2nc3ccccc3[nH]2)CC1c1ccc2c(c1)OCO2 (configuration not stated)	none
O=C(Cn1cnc2c(nnn2Cc2ccc(Cl)cc2)c1=O)NCc1ccco1	none
CCOC(=O)c1c(NC(=O)CSc2n[nH]c(-c3ccco3)n2)sc(C)c1C	none
N#Cc1c(N)c(C#N)c(-c2ccc(O)cc2)c2c1CCCC2	none
O=C(COC(=O)C1CCN(S(=O)(=O)c2cc([N+](=O)[O-])ccc2Cl)CC1)Nc1ncc(Cl)cc1Cl	ERa coact inh 78.4[fluorescence artefact?], ERb coact inh 80.2[fluorescence artefact?]
COc1ccc(-c2c3c(=O)n(C)c(=O)n(C)c3cn2C2CCCCC2)cc1	H69AR growth 86K 20.3
CCCCN(C(=O)NC(=O)Nc1cc(C)ccc1C)S(C)(=O)=O	ERb coact inh 91[fluorescence artefact?]
Cc1ccc(C2C(C#N)=C(N)SC(N)=C2C#N)o1	ERb coact inh 66.8[fluorescence artefact?]
CC1CCCN(C(=O)c2cc(F)c(F)cc2Cl)C1 (configuration not stated)	none
COc1ccccc1OCCC(=O)OCC(=O)Nc1ncc(Cl)cc1Cl	ERa coact inh 54[fluorescence artefact?]
COc1ccc(NC(=O)c2cc3n(n2)C(C(F)(F)F)CC(c2ccco2)N3)cc1 (configuration not stated)	none
CCOc1ccc(N(Cc2cc3ccc(C)cc3[nH]c2=O)S(C)(=O)=O)cc1	none
Cc1ccc(-c2cc(C(=O)Nc3ccccc3C)c3ccccc3n2)o1	ERa coact inh 78.0[fluorescence artefact?], ERb coact inh 56.2[fluorescence artefact?]
c1cncc(-c2nnc(C3CCCCC3)o2)c1	none
COc1cccc(C(=O)NCC2CCN(c3ccc(S(=O)(=O)N4CCOCC4)cc3)CC2)c1	H69AR growth 86K 30
CCOC(=O)c1ccc(N2CC(O)=C(c3nc4ccccc4c(=O)[nH]3)C2=N)cc1	none
CN(C)S(=O)(=O)c1cccc(N=c2scc(-c3ccc4c(c3)NC(=O)CO4)n2CC2CCCO2)c1 (configuration not stated)	H69AR growth 86K 34
c1coc(-c2nc(-c3ccncc3)no2)c1	none
COc1cccc(CNC(=O)C2CCCN(S(=O)(=O)c3cnc[nH]3)C2)c1 (configuration not stated)	none
COc1ccccc1NC(=O)COc1ccc(CO)cc1Cl	none
Cc1cc(C(=O)COc2ccc3ccc(=O)oc3c2)c(C)n1Cc1cccs1	ERa coact inh 58[fluorescence artefact?], ERa coact pot 347[fluorescence artefact?]
COc1ccc([C@H]2[C@@H](C#N)[C@H](C#N)N3CCCN23)cc1	none
Clc1ccc(-c2nnc3sc(-c4ccccn4)nn23)cc1	none
Cc1ccc(NC(=O)COc2ccccc2CNC(C)(C)CC(C)(C)C)cc1	H69AR growth 86K 1.6, Fibroblast inh 35
Nc1c(C(O)(C(F)(F)F)C(F)(F)F)cc(C(O)(C(F)(F)F)C(F)(F)F)c2ccccc12	H69AR growth 86K 25
CCC(c1nnnn1Cc1ccc2c(c1)OCO2)N1CCN(c2ccc(F)cc2)CC1 (configuration not stated)	ERb coact inh 78.7[fluorescence artefact?]
CCOn1c(=O)c(-c2cc3ccccc3o2)[n+]([O-])c2ccccc21	none
CC(C)(C)c1nn(-c2ccccc2)c2[nH]c(=O)c(CNCc3ccco3)cc12	H69AR growth 86K 7.8
Cc1ccc(CN2C(=O)/C(=C3\SC(N4CCOCC4)=NC3=O)c3cc(Br)ccc32)cc1	none
CCCC(c1nnnn1CCc1ccccc1)N1CCN(C(=O)c2ccco2)CC1 (configuration not stated)	none
O=C(O)c1cc2ccccc2n1-c1ccccc1	none
C=CCn1c(SCC(=O)Nc2ccc3c(c2)OCO3)nc2ccccc2c1=O	ERb coact inh 98.2[fluorescence artefact?]
